From ChEMBL document CHEMBL1275448, “Identification of a novel multidrug efflux pump of Mycobacterium tuberculosis” (2008)
In brackets after ≈: the same amount, converted by molar mass.

Key:
Format in all cases: functional
[1] = system: Mycobacterium tuberculosis variant bovis BCG; test: Antimicrobial activity against Mycobacterium bovis BCG ML1062 carrying transposon IS1096::Km inserted at -18bp of pks11 gene by microplate Alamar blue assay
Outline: (§1)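 Whole-cell M. bovis BCG (Institut Pasteur) MABA; mutants carried IS1096::Km insertions. Growth was in Middlebrook 7H9 with 0.2% glycerol, 0.05% Tween 80 and 10% OADC. Final drug ranges: ampicillin 62.5–2,000 μg/ml, vancomycin 1.25–40 μg/ml, streptomycin 0.25–8 μg/ml, chloramphenicol 4–128 μg/ml, tetracycline 0.5–16 μg/ml. MIC was the lowest concentration cutting viability ≥90%, read by fluorescence (ex 530/em 590 nm, room temperature).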

[2] = system: Mycobacterium tuberculosis variant bovis BCG; test: Antimicrobial activity against Mycobacterium bovis BCG ML1006 carrying transposon IS1096::Km inserted at +720bp of bcg3787 gene by microplate Alamar blue assay; outline: as §1
[3] = system: Mycobacterium tuberculosis variant bovis BCG; test: Antimicrobial activity against Mycobacterium bovis BCG ML1012 carrying transposon IS1096::Km inserted at +1255bp of bcg3960c gene by microplate Alamar blue assay; outline: as §1
[4] = system: Mycobacterium tuberculosis variant bovis BCG; test: Antimicrobial activity against Mycobacterium bovis BCG ML1052 carrying transposon IS1096::Km inserted at +78bp of bcg2824 gene by microplate Alamar blue assay; outline: as §1
[5] = system: Mycobacterium tuberculosis variant bovis BCG; test: Antimicrobial activity against Mycobacterium bovis BCG ML1050 carrying transposon IS1096::Km inserted at +41bp of bcg2827 gene by microplate Alamar blue assay; outline: as §1
[6] = system: Mycobacterium tuberculosis variant bovis BCG; test: Antimicrobial activity against Mycobacterium bovis BCG ML1061 carrying transposon IS1096::Km inserted at +19bp of lppA gene by microplate Alamar blue assay; outline: as §1
[7] = system: Mycobacterium tuberculosis variant bovis BCG; test: Antimicrobial activity against Mycobacterium bovis BCG ML1075 carrying transposon IS1096::Km inserted at +899bp of gca gene by microplate Alamar blue assay; outline: as §1
[8] = system: Mycolicibacterium smegmatis; test: Resistance factor, ratio of MIC for Mycobacterium smegmatis overexpressing rv0194 gene to MIC for wild-type Mycobacterium smegmatis SMR5
Outline: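 Resistance factor is the MABA MIC for M. smegmatis expressing rv0194 divided by the MIC for wild-type SMR5. MIC was the lowest concentration giving ≥90% viability reduction by fluorescence (ex 530/em 590 nm).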

[9] = system: Mycobacterium tuberculosis variant bovis BCG; test: Antimicrobial activity against Mycobacterium bovis BCG ML1047 carrying transposon IS1096::Km inserted at +544bp of fadD23 gene by microplate Alamar blue assay; outline: as §1
[10] = system: Mycobacterium tuberculosis variant bovis BCG; test: Antimicrobial activity against Mycobacterium bovis BCG ML1040 carrying transposon IS1096::Km inserted at +1930bp of papA2 gene by microplate Alamar blue assay; outline: as §1
[11] = system: Mycobacterium tuberculosis variant bovis BCG; test: Antimicrobial activity against Mycobacterium bovis BCG ML1046 carrying transposon IS1096::Km inserted at +33bp of bcg2743 gene by microplate Alamar blue assay; outline: as §1
[12] = system: Mycobacterium tuberculosis variant bovis BCG; test: Antimicrobial activity against Mycobacterium bovis BCG ML1037 carrying transposon IS1096::Km inserted at +1765bp of bcg3693 gene by microplate Alamar blue assay; outline: as §1
[13] = system: Mycobacterium tuberculosis variant bovis BCG; test: Antimicrobial activity against Mycobacterium bovis BCG ML1009 carrying transposon IS1096::Km inserted at +368bp of cyp121 gene by microplate Alamar blue assay; outline: as §1
[14] = system: Mycobacterium tuberculosis variant bovis BCG; test: Antimicrobial activity against Mycobacterium bovis BCG ML1036 carrying transposon IS1096::Km inserted at +277bp of agpS gene by microplate Alamar blue assay; outline: as §1
[15] = system: Mycobacterium tuberculosis variant bovis BCG; test: Antimicrobial activity against Mycobacterium bovis BCG ML1038 carrying transposon IS1096::Km inserted at +78bp of bcg2735 gene by microplate Alamar blue assay; outline: as §1
[16] = system: Mycobacterium tuberculosis variant bovis BCG; test: Antimicrobial activity against Mycobacterium bovis BCG ML1029 carrying transposon IS1096::Km inserted at +524bp of bcg2734c gene by microplate Alamar blue assay; outline: as §1
[17] = system: Mycobacterium tuberculosis variant bovis BCG; test: Antimicrobial activity against Mycobacterium bovis BCG ML1051 carrying transposon IS1096::Km inserted at -420bp of bcg2965 gene by microplate Alamar blue assay; outline: as §1
[18] = system: Mycobacterium tuberculosis variant bovis BCG; test: Antimicrobial activity against Mycobacterium bovis BCG ML1013 carrying transposon IS1096::Km inserted at +923bp of cpsY gene by microplate Alamar blue assay; outline: as §1
[19] = system: Mycobacterium tuberculosis variant bovis BCG; test: Antimicrobial activity against Mycobacterium bovis BCG ML1007 carrying transposon IS1096::Km inserted at +988bp of ppe53 gene by microplate Alamar blue assay; outline: as §1
[20] = system: Mycobacterium tuberculosis variant bovis BCG; test: Antimicrobial activity against Mycobacterium bovis BCG ML1048 carrying transposon IS1096::Km inserted at +519bp of bcg1567c gene by microplate Alamar blue assay; outline: as §1
[21] = system: Mycobacterium tuberculosis variant bovis BCG; test: Antimicrobial activity against Mycobacterium bovis BCG ML1044 carrying transposon IS1096::Km inserted at -178bp of ppe33b gene by microplate Alamar blue assay; outline: as §1
[22] = system: Mycolicibacterium smegmatis; test: Antimicrobial activity against Mycobacterium smegmatis overexpressing rv0194 gene by microplate Alamar blue assay
Outline: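 M. smegmatis SMR5 carried either control plasmid pMS2 or rv0194 expression vector pML655. Cells were grown at 37°C in Middlebrook 7H9 with 0.2% glycerol and 0.05% Tween 80, then tested by microplate Alamar blue assay. MIC was the lowest antibiotic concentration reducing culture viability by ≥90%, read by fluorescence (ex 530/em 590 nm, room temperature).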

[23] = system: Mycobacterium tuberculosis variant bovis BCG; test: Antimicrobial activity against Mycobacterium bovis BCG ML1042 carrying transposon IS1096::Km inserted at -509bp of bcg2123c/pe22 gene by microplate Alamar blue assay; outline: as §1
[24] = system: Mycobacterium tuberculosis variant bovis BCG; test: Antimicrobial activity against Mycobacterium bovis BCG ML1034 carrying transposon IS1096::Km inserted at -54bp of bcg0231 gene by microplate Alamar blue assay; outline: as §1
[25] = system: Mycobacterium tuberculosis variant bovis BCG; test: Antimicrobial activity against Mycobacterium bovis BCG ML1064 carrying transposon IS1096::Km inserted at +569bp of lppB gene by microplate Alamar blue assay; outline: as §1
[26] = system: Mycobacterium tuberculosis variant bovis BCG; test: Antimicrobial activity against Mycobacterium bovis BCG ML1058 carrying transposon IS1096::Km inserted at +320bp of lprR gene by microplate Alamar blue assay; outline: as §1
[27] = system: Mycobacterium tuberculosis variant bovis BCG; test: Antimicrobial activity against Mycobacterium bovis BCG ML1034 by microplate Alamar blue assay; outline: as §1
[28] = system: Mycobacterium tuberculosis variant bovis BCG; test: Antimicrobial activity against Mycobacterium bovis BCG ML1025 carrying transposon IS1096::Km inserted at +435bp of bcg3145 gene by microplate Alamar blue assay; outline: as §1
[29] = system: Mycobacterium tuberculosis variant bovis BCG; test: Antimicrobial activity against Mycobacterium bovis BCG ML1065 carrying transposon IS1096::Km inserted at +96bp of bcg0061 gene by microplate Alamar blue assay; outline: as §1
[30] = system: Mycobacterium tuberculosis variant bovis BCG; test: Antimicrobial activity against Mycobacterium bovis BCG ML1010 carrying transposon IS1096::Km inserted at +43bp of ppe gene by microplate Alamar blue assay; outline: as §1
[31] = system: Mycobacterium tuberculosis variant bovis BCG; test: Antimicrobial activity against Mycobacterium bovis BCG ML1060 carrying transposon IS1096::Km inserted at -206bp of fadD25/mmpL12 gene by microplate Alamar blue assay; outline: as §1
[32] = system: Mycobacterium tuberculosis variant bovis BCG; test: Antimicrobial activity against Mycobacterium bovis BCG ML1030 carrying transposon IS1096::Km inserted at +849bp of bcg1988c gene by microplate Alamar blue assay; outline: as §1
[33] = system: Mycobacterium tuberculosis variant bovis BCG; test: Antimicrobial activity against Mycobacterium bovis BCG ML1069 carrying transposon IS1096::Km inserted at +205bp of gmhA gene by microplate Alamar blue assay; outline: as §1
[34] = system: Mycobacterium tuberculosis variant bovis BCG; test: Antimicrobial activity against Mycobacterium bovis BCG ML1041 carrying transposon IS1096::Km inserted at +1707bp of ppe24 gene by microplate Alamar blue assay; outline: as §1
[35] = system: Mycobacterium tuberculosis variant bovis BCG; test: Antimicrobial activity against Mycobacterium bovis BCG ML1053 carrying transposon IS1096::Km inserted at +271bp of bcg2326c gene by microplate Alamar blue assay; outline: as §1

## CC1(C)S[C@@H]2[C@H](NC(=O)[C@H](N)c3ccccc3)C(=O)N2[C@H]1C(=O)O [AMPICILLIN]
[1]
  MIC: > 2000 µg/mL
[2]
  MIC: 2000 µg/mL (≈ 5720 µM)
[3]
  MIC: > 2000 µg/mL
[4]
  MIC: > 500 µg/mL
[5]
  MIC: 2000 µg/mL (≈ 5720 µM)
[6]
  MIC: > 2000 µg/mL
[7]
  MIC: 2000 µg/mL (≈ 5720 µM)
[8]
  Ratio: 2
[9]
  MIC: 2000 µg/mL (≈ 5720 µM)
[10]
  MIC: 2000 µg/mL (≈ 5720 µM)
[11]
  MIC: 500 µg/mL (≈ 1430 µM)
[12]
  MIC: 250 µg/mL (≈ 715 µM)
[13]
  MIC: 2000 µg/mL (≈ 5720 µM)
[14]
  MIC: 250 µg/mL (≈ 715 µM)
[15]
  MIC: 2000 µg/mL (≈ 5720 µM)
[16]
  MIC: > 2000 µg/mL
[17]
  MIC: > 500 µg/mL
[18]
  MIC: 2000 µg/mL (≈ 5720 µM)
[19]
  MIC: 2000 µg/mL (≈ 5720 µM)
[20]
  MIC: 250 µg/mL (≈ 715 µM)
[21]
  MIC: 250 µg/mL (≈ 715 µM)
[22]
  MIC: 250 µg/mL (≈ 715 µM)
[23]
  MIC: 500 µg/mL (≈ 1430 µM)
[24]
  MIC: 2000 µg/mL (≈ 5720 µM)
[25]
  MIC: 2000 µg/mL (≈ 5720 µM)
[26]
  MIC: 2000 µg/mL (≈ 5720 µM)
[27]
  MIC: 2000 µg/mL (≈ 5720 µM)
[28]
  MIC: 250 µg/mL (≈ 715 µM)
[29]
  MIC: > 2000 µg/mL
[30]
  MIC: 500 µg/mL (≈ 1430 µM)
[31]
  MIC: 250 µg/mL (≈ 715 µM)
[32]
  MIC: 2000 µg/mL (≈ 5720 µM)
[33]
  MIC: 2000 µg/mL (≈ 5720 µM)
[34]
  MIC: > 2000 µg/mL
[35]
  MIC: 2000 µg/mL (≈ 5720 µM)

## O=C(N[C@H](CO)[C@H](O)c1ccc([N+](=O)[O-])cc1)C(Cl)Cl [CHLORAMPHENICOL]
[8]
  Ratio: 1
[22]
  MIC: 32 µg/mL (≈ 99 µM)
[27]
  MIC: 512 µg/mL (≈ 1580 µM)

## CC[C@H]1OC(=O)[C@H](C)[C@@H](O[C@H]2C[C@@](C)(OC)[C@@H](O)[C@H](C)O2)[C@H](C)[C@@H](O[C@@H]2O[C@H](C)C[C@H](N(C)C)[C@H]2O)[C@](C)(O)C[C@@H](C)C(=O)[C@H](C)[C@@H](O)[C@]1(C)O [ERYTHROMYCIN]
[8]
  Ratio: 4
[22]
  MIC: 10 µg/mL (≈ 13.6 µM)

## CO[C@@H]1[C@@H](OC(N)=O)[C@@H](O)[C@H](Oc2ccc3c(O)c(NC(=O)c4ccc(O)c(CC=C(C)C)c4)c(=O)oc3c2C)OC1(C)C [NOVOBIOCIN]
[8]
  Ratio: 2
[22]
  MIC: 8 µg/mL (≈ 13.1 µM)

## CN[C@@H]1[C@H](O[C@H]2[C@H](O[C@H]3[C@H](O)[C@@H](O)[C@H](N=C(N)N)[C@@H](O)[C@@H]3N=C(N)N)O[C@@H](C)[C@]2(O)C=O)O[C@@H](CO)[C@H](O)[C@H]1O [STREPTOMYCIN]
[27]
  MIC: 16 µg/mL (≈ 27.5 µM)

## CN(C)[C@@H]1C(O)=C(C(N)=O)C(=O)[C@@]2(O)C(O)=C3C(=O)c4c(O)cccc4[C@@](C)(O)[C@H]3C[C@@H]12 [TETRACYCLINE]
[8]
  Ratio: 1
[22]
  MIC: 0.3 µg/mL (≈ 0.675 µM)
[27]
  MIC: > 16 µg/mL

## CN[C@H](CC(C)C)C(=O)N[C@H]1C(=O)N[C@@H](CC(N)=O)C(=O)N[C@H]2C(=O)N[C@H]3C(=O)N[C@H](C(=O)N[C@H](C(=O)O)c4cc(O)cc(O)c4-c4cc3ccc4O)[C@H](O)c3ccc(c(Cl)c3)Oc3cc2cc(c3O[C@@H]2O[C@H](CO)[C@@H](O)[C@H](O)[C@H]2O[C@H]2C[C@](C)(N)[C@H](O)[C@H](C)O2)Oc2ccc(cc2Cl)[C@H]1O [VANCOMYCIN]
[8]
  Ratio: 2
[22]
  MIC: 2.5 µg/mL (≈ 1.73 µM)
[27]
  MIC: 20 µg/mL (≈ 13.8 µM)
